Data taken from ChEMBL document CHEMBL1781999, “Lead optimization of aryl and aralkyl amine-based triazolopyrimidine inhibitors of Plasmodium falciparum dihydroorotate dehydrogenase with antimalarial activity in mice” (J Med Chem, 2011).
Values after ≈ are worked out from the molar mass of the structure shown.

Experiments:
[1] = biological target: T1, Dihydroorotate dehydrogenase (Plasmodium falciparum, UniProt Q54A96); assay: Inhibition of His6-tagged recombinant Plasmodium falciparum dihydroorotate dehydrogenase expressed in Escherichia coli using L-dihydroorotate as substrate after 5 to 10 mins by DCIP dye-based assay
T1 sequence (Q54A96 whole entry): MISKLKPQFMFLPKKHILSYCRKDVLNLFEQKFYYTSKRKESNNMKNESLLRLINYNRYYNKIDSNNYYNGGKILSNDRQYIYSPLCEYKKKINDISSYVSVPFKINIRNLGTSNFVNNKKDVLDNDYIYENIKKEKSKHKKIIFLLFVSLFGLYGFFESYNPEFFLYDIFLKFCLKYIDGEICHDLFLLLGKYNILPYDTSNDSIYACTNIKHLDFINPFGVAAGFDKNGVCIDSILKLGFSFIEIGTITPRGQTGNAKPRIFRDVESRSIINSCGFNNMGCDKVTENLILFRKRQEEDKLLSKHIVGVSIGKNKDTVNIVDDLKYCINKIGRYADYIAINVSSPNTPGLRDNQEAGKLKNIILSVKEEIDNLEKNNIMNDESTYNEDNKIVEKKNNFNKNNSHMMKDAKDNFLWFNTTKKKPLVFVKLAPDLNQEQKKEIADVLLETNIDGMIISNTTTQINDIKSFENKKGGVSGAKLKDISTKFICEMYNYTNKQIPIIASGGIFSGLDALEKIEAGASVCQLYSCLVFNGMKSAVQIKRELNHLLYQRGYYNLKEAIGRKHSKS

[2] = biological target: Dihydroorotate dehydrogenase (quinone), mitochondrial (Homo sapiens, UniProt Q02127); assay: Inhibition of His6-tagged recombinant human dihydroorotate dehydrogenase expressed in Escherichia coli using L-dihydroorotate as substrate after 5 to 10 mins by DCIP dye-based assay
Plasmodium falciparum = assay: Antimalarial activity against Plasmodium falciparum 3D7 infected in human A positive erythrocytes by [3H]hypoxanthine uptake assay in presence of serum in medium; type: functional, organism-based
How it was run: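 Growth read by [3H]-hypoxanthine uptake. Each concentration run in quadruplicate and fitted to a four-parameter variable-slope log[I]-response model for 50% growth inhibition.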

[3] = Inhibition of His6-tagged recombinant Plasmodium berghei dihydroorotate dehydrogenase expressed in Escherichia coli using L-dihydroorotate as substrate after 10 to 15 mins by DCIP dye-based assay; settings: in the assay text read “5 to 10 mins” for “10 to 15 mins”
How it was run: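 Truncated soluble enzyme lacking the N-terminal membrane domain. Final concentrations: 0.2 mM L-dihydroorotate, 0.02 mM CoQD, 0.12 mM DCIP. Reaction started with 10 nM enzyme and read at 600 nm for 5–10 min at 20 °C. Inhibitor 0.01–100 μM in 3-fold steps, in triplicate. IC50 from a three-parameter fit of vi/vo from initial rates.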

[4] = Aqueous solubility of the compound in phosphate buffer at pH 6.5; type: physicochemical; settings: phosphate buffer, read-out: solubility
How it was run: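 Non-equilibrium solubility. Concentrated DMSO stocks were diluted into pH 6.5 phosphate buffer (final DMSO 1% v/v) and precipitation was monitored by nephelometry. Solubility is given as the concentration range just before a turbidity signal rose above background.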

Liver microsomes = assay: Intrinsic clearance in human liver microsome assessed per mg of protein at 1 uM after 60 mins by LC-MS analysis; type: ADME; settings: microsomes, 1 h, 1 µM
How it was run: (§1)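 Microsomal stability. Compound at 1 μM with liver microsomes (0.4 mg/mL protein) in 0.1 M phosphate pH 7.4 at 37 °C. Started with an NADPH-regenerating system plus MgCl2; controls lacked NADPH. Quenched with cold acetonitrile at time points up to 60 min. Parent loss measured by LC-MS and fitted to exponential decay to give CLint.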

Liver = assay: Intrinsic clearance in mouse liver microsome assessed per mg of protein at 1 uM after 60 mins by LC-MS analysis; type: ADME; settings: microsomes, 1 h
How it was run: as §1

[5] = Plasma protein binding in human by albumin chromatographic method; type: ADME, cell-free; settings: read-out: PPB (converted)
[6] = Partition coefficient, log D of the compound at pH 7.4 by UV-HPLC analysis; settings: octanol/water

Dihydroorotate dehydrogenase (quinone), mitochondrial, sequence (Q02127 whole entry): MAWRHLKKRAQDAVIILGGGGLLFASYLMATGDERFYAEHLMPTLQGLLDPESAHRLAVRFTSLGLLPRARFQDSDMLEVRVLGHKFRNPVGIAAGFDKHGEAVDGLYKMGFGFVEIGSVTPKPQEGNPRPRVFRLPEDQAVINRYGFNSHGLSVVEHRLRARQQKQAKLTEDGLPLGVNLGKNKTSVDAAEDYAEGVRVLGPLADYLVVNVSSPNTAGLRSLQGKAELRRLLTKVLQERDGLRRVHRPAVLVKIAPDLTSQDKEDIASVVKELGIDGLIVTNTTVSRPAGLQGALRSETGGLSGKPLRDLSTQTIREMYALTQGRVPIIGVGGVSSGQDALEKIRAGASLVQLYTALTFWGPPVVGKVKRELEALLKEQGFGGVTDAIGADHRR

Row | Compound | IC50 [1] [µM] | IC50 [2] [µM] | EC50 (Plasmodium falciparum) [µM] | IC50 [3] [µM] | solubility [4] [µM] | CL (Liver microsomes) [µL/min/mg] | CL (Liver) [µL/min/mg] | fraction unbound [5] | logD [6]
1 | CCCCCc1ccc(Nc2cc(C)nc3ncnn23)cc1 | 0.82 | > 100 | > 5 | 22 |  |  |  |  | 
2 | Cc1cc(NC2CCC2)n2ncnc2n1 | > 100 |  |  |  |  |  |  |  | 
3 | Cc1cc(Nc2ccc(C(C)(C)C#N)cc2)n2ncnc2n1 |  |  | 3.7 |  |  |  |  |  | 
4 | Cc1ccc(Nc2c3c(nc4ncnn24)CCC3)cc1F |  | > 100 | 8.3 | 1.3 |  |  |  |  | 
5 | Cc1cc(NCCc2ccccc2)n2ncnc2n1 | 15 |  | > 20 | 27 |  |  |  |  | 
6 | Cc1cc(Nc2ccc(CC(F)(F)F)cc2)n2ncnc2n1 | 2.5 |  |  | 8.8 |  |  |  |  | 
7 | CCCCCCCNc1cc(C)nc2ncnn12 | 8.6 |  | 13 | 55 |  |  |  |  | 
8 | CCc1c(C)nc2ncnn2c1Nc1ccc(OC(F)(F)F)cc1 |  | > 100 | > 10 | 5.7 |  |  |  |  | 
9 | Cc1cc(Nc2ccc(SC(F)(F)F)cc2)n2ncnc2n1 | 0.61 | > 50 | 0.27 | 1.2 | 5 (≈ 1.63 µg/mL) | < 5 | 119 | 0.039 | 
10 | Cc1cc(Nc2ccc(C(C)(C)C)cc2)n2ncnc2n1 | 0.078 | > 100 | 0.32 | 0.4 | 11 (≈ 3.09 µg/mL) | 43 |  | 0.068 | 3.4
11 | Cc1cc(Nc2ccc(C(F)(F)F)c(C(F)(F)F)c2)n2ncnc2n1 | 0.54 |  | 2.3 | 0.55 |  |  |  |  | 
12 | Cc1cc(Nc2ccc3ccccc3c2)n2ncnc2n1 |  |  |  |  | 45 (≈ 12.4 µg/mL) |  |  | 0.062 | 3.2
13 | Cc1cc(NC2CCCCCC2)n2ncnc2n1 | > 100 |  |  |  |  |  |  |  | 
14 | Cc1cc(Nc2ccc3c(c2)OCO3)n2ncnc2n1 | 1.6 | > 100 | 21 | 55 | 186 (≈ 50.1 µg/mL) | 11 |  |  | 1.6
15 | CCc1c(C)nc2ncnn2c1Nc1ccc(C(C)C)cc1 | 1.7 | > 100 | > 10 | 4.5 |  |  |  |  | 
16 | Cc1cc(NC2CCCCC2)n2ncnc2n1 | > 100 |  |  |  |  |  |  |  | 
17 | Cc1cc(Nc2ccc(Cl)c(F)c2)n2ncnc2n1 | 0.55 | > 50 | 3.5 | 1.3 |  |  |  |  | 
18 | CCCc1ccc(Nc2cc(C)nc3ncnn23)cc1 | 0.99 | > 100 | 6.8 | 9 | 187 (≈ 50 µg/mL) | 36 |  | 0.065 | 3.1
19 | Cc1cc(NC2CC2)n2ncnc2n1 | > 100 |  |  |  |  |  |  |  | 
20 | Cc1cc(NC2Cc3ccc(F)cc3C2)n2ncnc2n1 (stereo unspecified) | 0.61 | > 50 | 1.3 | 1.4 |  |  |  |  | 

Row | Compound | IC50 [1] [µM] | IC50 [2] [µM] | EC50 (Plasmodium falciparum) [µM] | IC50 [3] [µM] | solubility [4] [µM] | CL (Liver microsomes) [µL/min/mg] | CL (Liver) [µL/min/mg] | fraction unbound [5] | logD [6]
21 | CCCCCCCc1ccc(Nc2cc(C)nc3ncnn23)cc1 | 24 |  | > 5 | > 50 |  |  |  |  | 
22 | FC(F)(F)c1ccc(Nc2cc(C(F)(F)F)nc3ncnn23)cc1 | 1.7 | > 100 | > 10 | 2.3 |  |  |  |  | 
23 | Cc1cc(NC2CCCC2)n2ncnc2n1 | > 100 |  |  |  |  |  |  |  | 
24 | CCc1ccc(Nc2cc(C)nc3ncnn23)cc1 | 0.61 | > 100 | 3.3 | 3.9 | 25 (≈ 6.33 µg/mL) | 61 |  | 0.12 | 2.6
25 | Cc1cc(NC2CCc3cc(F)ccc3C2)n2ncnc2n1 (stereo unspecified) | 0.63 |  | 2.5 | 1.9 |  |  |  |  | 
26 | CCCCc1ccc(Nc2cc(C)nc3ncnn23)cc1 | 0.28 | > 100 | 4.8 | 5.25 | 11 (≈ 3.09 µg/mL) | 36 |  | 0.033 | 3.6
27 | Cc1cc(NC2CCCCCCCCCCC2)n2ncnc2n1 | 58 |  |  |  |  |  |  |  | 
28 | Cc1cc(Nc2ccc(N3CCCC3)cc2)n2ncnc2n1 | 3.5 |  | > 20 | > 50 |  |  |  |  | 
29 | Cc1cc(Nc2ccc(OC(C)(C)C)cc2)n2ncnc2n1 | 44 |  | > 10 |  |  |  |  |  | 
30 | FC(F)(F)c1ccc(Nc2cc(Cl)nc3ncnn23)cc1 | 0.17 | > 100 | 3.4 | 0.13 |  |  |  |  | 
31 | Cc1cc(NC2Cc3ccc(Br)cc3C2)n2ncnc2n1 (stereo unspecified) | 1.2 | > 50 | 6.6 | 3.3 |  |  |  |  | 
32 | CCc1cc(Nc2ccc(C(F)(F)F)cc2)n2ncnc2n1 | 0.78 | > 100 | 2.3 | 2 |  |  |  |  | 
33 | Cc1cc(Nc2ccc(N(C)C)cc2)n2ncnc2n1 | 0.82 | > 100 | 2.7 | 12 | 93 (≈ 25 µg/mL) | 9 | 226 |  | 2.2
34 | Cc1cc(NCc2ccc(F)cc2)n2ncnc2n1 | > 100 |  | > 10 |  |  |  |  |  | 
35 | COc1cc2c(cc1OC)CC(Nc1cc(C)nc3ncnn13)C2 | 4.6 |  | 7.7 | 41 |  |  |  |  | 
36 | CCc1nc(N)nc(N)c1-c1ccc(Cl)cc1 [PYRIMETHAMINE] |  |  | 0.023 |  |  |  |  | 0.13 | 
37 | CCCCCCc1ccc(Nc2cc(C)nc3ncnn23)cc1 | 4.2 |  | > 5 | 20 |  |  |  |  | 
38 | Cc1cc(NC2CCCCCCC2)n2ncnc2n1 | > 100 |  |  |  |  |  |  |  | 
39 | Cc1cc(NCc2ccccc2)n2ncnc2n1 | > 100 |  | > 10 |  |  |  |  |  | 
40 | Cc1cc(Nc2ccc3[nH]c(C(F)(F)F)nc3c2)n2ncnc2n1 | 21 |  | 25 | > 50 |  |  |  |  | 
